A word on the IC50: it is the concentration needed to halve the response being measured. One may read the inhibition as the drop in the measured response relative to a control, in per cent. A higher inhibition goes with strong suppression.

Results on 14 compounds are retold here after ChEMBL document CHEMBL1125133, “Benzodiazepine receptor binding activity of 9-(1-phenylethyl)purines” (J Med Chem, 1990).

The target of assay [1] is GABA-A receptor; anion channel. Kind of assay: Inhibitory concentration against specific binding of [3H]diazepam to Benzodiazepine receptor in rat brain. In kind it is tissue-based.
The species entered for a further assay is Rattus norvegicus. Kind of assay: Percent change in conflict responding in Long-Evans rats. In kind it is functional. The procedure, abridged: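 Long-Evans rats on a modified Geller–Seifter conflict schedule. Dosed by oral gavage at 25 mg/kg as a 0.5% methylcellulose suspension, with chlordiazepoxide at 20 mg/kg. Read-out is percent change in conflict responding, mean ±.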

Assay [2] has as its target T1, GABA-A receptor; anion channel (Rattus norvegicus) (UniProt O09028+P15431+P18506+P18508+P19969+P20236+P23574+P23576+P28471+P28473+P30191+P62813+P63079+P63138+Q91ZM7+Q9ES14). Nature of the assay: Inhibition of [3H]-diazepam binding to rat brain GABA-A benzodiazepine receptor at 100 uM.
For assay [3], the target named is T1, GABA-A receptor; anion channel (Rattus norvegicus). Kind of assay: Inhibition of [3H]diazepam binding to rat brain GABA-A Benzodiazepine receptor at 100 uM.

The compound `C[C@H](c1ccccc1)n1cnc2c(N(C)C)ncnc21` registered an IC50 in assay [1] of 100000 nM.

Turning to `C[C@@H](c1ccccc1)n1cnc2c(N(C)C)ncnc21`, in the assay listed under Rattus norvegicus, the Change worked out at 5%.

With `CN(C)c1ncnc2c1ncn2Cc1cccc(O)c1`, the Change in the assay filed under Rattus norvegicus was 2%.

Take `CC(=O)Oc1cccc(Cn2cnc3c(N(C)C)ncnc32)c1`: the Change in the assay filed under Rattus norvegicus came out at 2%.

As to `CSc1ncnc2c1ncn2Cc1ccccc1`, the Change in the assay filed under Rattus norvegicus is given as 13%.

In assay [1], `CC(c1cccc(O)c1)n1cnc2c(O)ncnc21` (racemic) had an IC50 of 2200 nM.

`CC(=O)Oc1cccc(C(C)n2cnc3c(N(C)C)ncnc32)c1` (racemic): in assay [1], the half-maximal inhibitory concentration (IC50) was 380 nM.

Consider `CC(c1cccc(O)c1)n1cnc2c(N(C)C)ncnc21` (racemic), for which the IC50 in assay [1] worked out at 480 nM. Besides, the Change in the assay filed under Rattus norvegicus is listed as -7%.

Consider `CC(c1cccc(N)c1)n1c(Br)nc2c(N(C)C)ncnc21` (racemic), for which the 50% inhibitory concentration (IC50) in assay [1] came to 520 nM. Further, the Change in the assay listed under Rattus norvegicus is 5%.

Turning to `CSc1ncnc2c1ncn2C(C)c1cccc(OC(C)=O)c1` (racemic), in assay [1], the IC50 is 1700 nM.

In assay [1], `CC(c1cccc(N)c1)n1cnc2c(N(C)C)ncnc21` (racemic) showed an IC50 of 160 nM. Besides, in the assay filed under Rattus norvegicus, the Change is -22%.

In assay [1], `CSc1ncnc2c1ncn2C(C)c1cccc(O)c1` (racemic) showed an IC50 of 1200 nM.

On to `CC(=O)Oc1cccc(C(C)n2cnc3c(O)ncnc32)c1` (racemic), for which, in assay [2], the inhibition was determined as 68%.

In assay [3], `CC(c1cccc(O)c1)n1cnc2c(S)ncnc21` (racemic) yielded an inhibition of 64%.
